Measured values published in ChEMBL document CHEMBL3785077 (J Med Chem, 2016).
The source made the active and inactive calls. No cut-off for these calls is given here.

Key:
[1] = molecular target: Cholinesterase (Equus caballus) (UniProt P81908); assay: Pseudo-irreversible inhibition of equine serum butyrylcholinesterase assessed as carbamoylation rate of inhibitor from reversible enzyme inhibitor complex to carbamoylated enzyme using p-nitrophenyl butyrate as substrate preincubated for 5 to 40 mins followed by substrate addition by double reciprocal plot analysis
HT-22 = assay: Neuroprotective activity against glutamate-induced oxycytotic cell death in mouse HT22 cells assessed as cell viability at 5 to 25 uM after 24 hrs by MTT assay; format: functional, cell-based
Summary of the method: (§1)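 Murine hippocampal HT-22 cells in high-glucose DMEM with 10% heat-inactivated FCS, 37 °C, 5% CO2. […] MTT 3 h, SDS lysis, absorbance at 560 nm, viability as % of untreated cells.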

Cholinesterase [2] = molecular target: T1, Cholinesterase (Equus caballus, UniProt P81908); assay: Inhibition of equine serum butyrylcholinesterase using […] as substrate preincubated for 30 mins followed by substrate addition measured after 2.5 mins by Ellman's spectrophotometric method
Summary of the method: (§2)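 Ellman assay at 25 °C in phosphate buffer pH 8.0. Enzyme (AChE from human erythrocytes, BChE from equine or human serum; 2.5 units/mL stock with 2 mg/mL BSA) and DTNB (0.3 mM in assay) preincubated with compound from ethanol stocks (1 nM−1 mM in assay). Ethanol control, triplicates, IC50 from activity vs log concentration.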

[3] = molecular target: Cholinesterase (Equus caballus) (UniProt P81908); assay: (§3) Pseudo-irreversible inhibition of equine serum butyrylcholinesterase assessed as apparent affinity between enzyme and inhibitor at equilibrium state using p-nitrophenyl butyrate as substrate preincubated for 5 to 40 mins followed by substrate addition by double reciprocal plot analysis
[4] = molecular target: Cholinesterase (Equus caballus) (UniProt P81908); assay: as §3, with “assessed as ratio of carbamoylation rate of inhibitor to apparent affinity” for “assessed as apparent affinity”
[5] = Neurotoxicity against mouse HT22 cells assessed as cell viability up to 10 uM after 24 hrs by MTT assay; format: toxicity, cell-based, HT-22; conditions: read-out: Activity; summary of the method: as §1
[6] = molecular target: Cholinesterase (Equus caballus) (UniProt P81908); assay: Pseudo-irreversible inhibition of equine serum butyrylcholinesterase assessed as half life for carbamoylated enzyme using […] as substrate preincubated for 1 hr followed by 1000 fold dilution
Summary of the method: (§4)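 Enzyme incubated 1 h with inhibitor at a fully inhibiting concentration, then diluted 1:1000 in assay buffer. Activity measured by Ellman assay at various times after dilution, with uninhibited enzyme treated the same way as control. First-order fit of activity recovery gives k4.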

[7] = Antioxidant activity assessed as trolox equivalents of AAPH radical scavenging activity preincubated for 15 mins followed by AAPH addition measured every 60 secs for 90 mins by ORAC assay; format: physicochemical; conditions: 1.5 h
Summary of the method: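 ORAC-FL: compound (1−5 μM) with fluorescein (300 nM final) in 75 mM phosphate buffer pH 7.4, 15 min at 37 °C, then AAPH (12 mM final). Fluorescence read every 60 s for 90 min (ex 485/em 535 nm). […] Samples in quadruplicate, ≥4 independent runs.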

[8] = molecular target: Cholinesterase (Equus caballus) (UniProt P81908); assay: Pseudo-irreversible inhibition of equine serum butyrylcholinesterase assessed as decarbamoylation rate using […] as substrate preincubated for 1 hr followed by 1000 fold dilution; summary of the method: as §4
Acetylcholinesterase [9] = molecular target: T2, Acetylcholinesterase (Homo sapiens, UniProt P22303); assay: Inhibition of human acetylcholinesterase using […] as substrate at 100 uM preincubated for 4.5 mins followed by substrate addition measured after 2.5 mins by Ellman's spectrophotometric method
Acetylcholinesterase [10] = molecular target: T2, Acetylcholinesterase; assay: Inhibition of human acetylcholinesterase using […] as substrate at 10 uM preincubated for 4.5 mins followed by substrate addition measured after 2.5 mins by Ellman's spectrophotometric method
Acetylcholinesterase [11] = molecular target: T2, Acetylcholinesterase; assay: Inhibition of human acetylcholinesterase using […] as substrate preincubated for 4.5 mins followed by substrate addition measured after 2.5 mins by Ellman's spectrophotometric method
Summary of the method: as §2, with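 “assay). Acetyl- or butyrylthiocholine added (452 μM in assay), absorbance at 412 nm after 2.5 min.” for “assay).”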

Cholinesterase [12] = molecular target: T1, Cholinesterase; assay: Inhibition of equine serum butyrylcholinesterase using […] as substrate preincubated for 4.5 mins followed by substrate addition measured after 2.5 mins by Ellman's spectrophotometric method
Summary of the method: as §2, with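 “assay). Acetyl- or butyrylthiocholine added (452 μM in assay), absorbance at 412 nm after 2.5 min.” for “assay).”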

Acetylcholinesterase [13] = molecular target: T2, Acetylcholinesterase; assay: Inhibition of human acetylcholinesterase using […] as substrate at 500 uM preincubated for 4.5 mins followed by substrate addition measured after 2.5 mins by Ellman's spectrophotometric method
Acetylcholinesterase [14] = molecular target: T2, Acetylcholinesterase; assay: Inhibition of human acetylcholinesterase using […] as substrate preincubated for 30 mins followed by substrate addition measured after 2.5 mins by Ellman's spectrophotometric method; summary of the method: as §2

T1 sequence (P81908 whole entry): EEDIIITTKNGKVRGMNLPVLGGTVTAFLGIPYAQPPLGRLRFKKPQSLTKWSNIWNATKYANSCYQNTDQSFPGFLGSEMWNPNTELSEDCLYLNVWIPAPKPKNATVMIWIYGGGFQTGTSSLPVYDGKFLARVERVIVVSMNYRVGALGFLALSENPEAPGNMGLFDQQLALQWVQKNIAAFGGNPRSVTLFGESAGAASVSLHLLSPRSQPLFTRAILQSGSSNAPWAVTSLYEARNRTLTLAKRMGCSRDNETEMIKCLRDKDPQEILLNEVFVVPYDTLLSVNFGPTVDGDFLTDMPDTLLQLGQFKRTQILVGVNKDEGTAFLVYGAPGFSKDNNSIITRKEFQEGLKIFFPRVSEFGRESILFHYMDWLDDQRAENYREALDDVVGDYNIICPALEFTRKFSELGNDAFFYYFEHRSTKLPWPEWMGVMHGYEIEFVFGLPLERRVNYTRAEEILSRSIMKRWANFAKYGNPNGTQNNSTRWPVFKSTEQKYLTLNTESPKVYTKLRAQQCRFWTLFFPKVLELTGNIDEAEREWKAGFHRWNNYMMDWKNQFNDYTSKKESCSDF
Sequence of Cholinesterase (Equus caballus) (P81908 whole entry): as above
T2 sequence (P22303 whole entry): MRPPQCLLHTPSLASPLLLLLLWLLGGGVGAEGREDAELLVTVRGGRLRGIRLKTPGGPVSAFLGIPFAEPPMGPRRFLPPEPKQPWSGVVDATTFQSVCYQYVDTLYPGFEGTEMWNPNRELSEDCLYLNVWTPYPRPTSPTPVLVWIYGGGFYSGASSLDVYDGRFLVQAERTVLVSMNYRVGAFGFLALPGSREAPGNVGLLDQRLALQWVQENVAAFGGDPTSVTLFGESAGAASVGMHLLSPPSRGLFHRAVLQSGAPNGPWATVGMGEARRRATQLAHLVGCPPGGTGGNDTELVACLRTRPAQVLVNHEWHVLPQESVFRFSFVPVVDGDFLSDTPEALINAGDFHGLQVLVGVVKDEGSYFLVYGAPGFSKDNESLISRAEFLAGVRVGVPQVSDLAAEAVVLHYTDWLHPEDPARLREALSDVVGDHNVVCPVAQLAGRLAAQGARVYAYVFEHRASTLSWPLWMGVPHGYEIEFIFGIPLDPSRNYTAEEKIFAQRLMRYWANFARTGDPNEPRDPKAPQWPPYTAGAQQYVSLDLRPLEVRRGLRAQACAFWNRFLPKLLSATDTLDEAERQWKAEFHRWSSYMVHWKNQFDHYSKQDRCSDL

For `CCCCCCCNC(=O)Oc1ccc2c(c1)CN(C)C(c1ccccc1)N2C` (stereo unspecified), the K [1] was 0.13 min⁻¹, the Activity (HT-22) was “Active” and the IC50 (Cholinesterase [2]) was 0.106 µM. For the same compound, the K [3] was 226 nM, the Ratio [4] was 0.57 µM⁻¹ min⁻¹ and the viability at 24 h [5] was greater than 80%. For the same compound, the T1/2 [6] was 5 h, the Activity [7] was 0.2 equiv and the K [8] was 0.14 h⁻¹. For the same compound, the inhibition (Acetylcholinesterase [9]) was 4%.
With `CCCCCCCNC(=O)Oc1ccc2c(c1)CN(C)C(c1ccccc1OC)N2C` (stereo unspecified) the IC50 (Cholinesterase [2]) was 0.238 µM and the inhibition (Acetylcholinesterase [10]) was 47%.
In the case of `CCCCCCCNC(=O)Oc1ccc2c(c1)CN(C)C(c1ccc(OC)cc1)N2C` (stereo unspecified), the K [1] is reported as 0.24 min⁻¹, the Activity (HT-22) is reported as “Active” and the IC50 (Cholinesterase [2]) is reported as 0.875 µM. It also gave a K [3] of 1200 nM, a Ratio [4] of 0.2 µM⁻¹ min⁻¹ and a viability at 24 h [5] greater than 80%. For the same compound, the Activity [7] was 0.5 equiv and the inhibition (Acetylcholinesterase [9]) was 14%.
For `CCCCCCCNC(=O)Oc1ccc2c(c1)CN(C)C(c1ccoc1)N2C` (stereo unspecified), the IC50 (Cholinesterase [2]) was 0.083 µM and the inhibition (Acetylcholinesterase [9]) was 12%.
For `Cc1ccc(C2N(C)Cc3cc(O)ccc3N2C)cc1` (stereo unspecified), the IC50 (Acetylcholinesterase [11]) was 110 µM and the IC50 (Cholinesterase [12]) was 22.6 µM.
`CN1Cc2cc(O)ccc2N(C)C1c1ccoc1` (stereo unspecified) gave an IC50 (Acetylcholinesterase [11]) of 342 µM and an IC50 (Cholinesterase [12]) of 196 µM.
`CCCCCCCNC(=O)Oc1ccc2c(c1)CN(C)C(c1cccc3ccccc13)N2C` (stereo unspecified) gave a K [1] of 0.03 min⁻¹, an IC50 (Cholinesterase [2]) of 36.2 µM and a K [3] of 15.6 nM. For the same compound, the Ratio [4] was 1.92 µM⁻¹ min⁻¹ and the inhibition (Acetylcholinesterase [10]) was 8%.
`CCCCCCCNC(=O)Oc1ccc2c(c1)CN(C)C(c1cccc(OC)c1)N2C` (stereo unspecified) showed a K [1] of 0.18 min⁻¹, an IC50 (Cholinesterase [2]) of 0.208 µM and a K [3] of 622 nM. For the same compound, the Ratio [4] was 0.29 µM⁻¹ min⁻¹ and the inhibition (Acetylcholinesterase [9]) was 10%.
With `CN1Cc2cc(O)ccc2N(C)C1c1cccc(Cl)c1` (stereo unspecified) the IC50 (Acetylcholinesterase [11]) was 242 µM and the IC50 (Cholinesterase [12]) was 2.1 µM.
In the case of `CN1Cc2cc(O)ccc2N(C)C1c1cc[nH]c1` (stereo unspecified), the IC50 (Acetylcholinesterase [11]) is reported as 116 µM and the IC50 (Cholinesterase [12]) is reported as 15.3 µM.
`CCCCCCCNC(=O)Oc1ccc2c(c1)CN(C)C(c1ccc3ccccc3c1)N2C` (stereo unspecified) gave an IC50 (Cholinesterase [2]) of 0.374 µM and an inhibition (Acetylcholinesterase [10]) of 5%.
With `CCCCCCCNC(=O)Oc1ccc2c(c1)CN(C)C(c1c(Cl)cccc1Cl)N2C` (stereo unspecified) the K [1] was 0.23 min⁻¹, the IC50 (Cholinesterase [2]) was 0.531 µM and the K [3] was 4120 nM. It also gave a Ratio [4] of 0.06 µM⁻¹ min⁻¹ and an inhibition (Acetylcholinesterase [10]) of 33%.
`CCCCCCCNC(=O)Oc1ccc2c(c1)CN(C)C(c1ccc(C)cc1)N2C` (stereo unspecified) gave an IC50 (Cholinesterase [2]) of 0.231 µM and an inhibition (Acetylcholinesterase [9]) of 9%.
Work on `CN1Cc2cc(O)ccc2N(C)C1c1cccnc1` (stereo unspecified) yielded an IC50 (Cholinesterase [12]) of 70.7 µM and an inhibition (Acetylcholinesterase [13]) of 61%.
Work on `CCCCCCCNC(=O)Oc1ccc2c(c1)CN(C)C(c1ccc(C(F)(F)F)cc1)N2C` (stereo unspecified) yielded a K [1] of 0.05 min⁻¹, an IC50 (Cholinesterase [2]) of 2.7 µM and a K [3] of 756 nM. It also gave a Ratio [4] of 0.07 µM⁻¹ min⁻¹ and an inhibition (Acetylcholinesterase [9]) of 59%.
`CN1Cc2cc(O)ccc2N(C)C1c1ccccc1Cl` (stereo unspecified) showed an IC50 (Cholinesterase [12]) of 56 µM and an inhibition (Acetylcholinesterase [13]) of 60%.
In the case of `COc1ccccc1C1N(C)Cc2cc(O)ccc2N1C` (stereo unspecified), the IC50 (Acetylcholinesterase [11]) is reported as 193 µM and the IC50 (Cholinesterase [12]) is reported as 9.9 µM.
`CCCCCCCNC(=O)Oc1ccc2c(c1)CN(C)C(c1ccc(F)cc1)N2C` (stereo unspecified) gave an IC50 (Acetylcholinesterase [14]) of 1.61 µM, a K [1] of 0.14 min⁻¹ and an IC50 (Cholinesterase [2]) of 0.044 µM. For the same compound, the K [3] was 24.5 nM and the Ratio [4] was 5.71 µM⁻¹ min⁻¹.
In the case of `CN1Cc2cc(O)ccc2N(C)C1c1ccc(C(F)(F)F)cc1` (stereo unspecified), the IC50 (Cholinesterase [12]) is reported as 64.6 µM.
Compound `CN1Cc2cc(O)ccc2N(C)C1c1ccsc1` (stereo unspecified) has an IC50 (Cholinesterase [12]) of 194 µM and an inhibition (Acetylcholinesterase [13]) of 52%.
With `CN1Cc2cc(O)ccc2N(C)C1c1cccc2ccccc12` (stereo unspecified) the IC50 (Acetylcholinesterase [11]) was 342 µM and the IC50 (Cholinesterase [12]) was 2.8 µM.
Work on `CCCCCCCNC(=O)Oc1ccc2c(c1)CN(C)C(c1ccccc1Cl)N2C` (stereo unspecified) yielded an IC50 (Cholinesterase [2]) of 0.474 µM and an inhibition (Acetylcholinesterase [10]) of 48%.
In the case of `CN1Cc2cc(O)ccc2N(C)C1c1ccc(Cl)cc1` (stereo unspecified), the IC50 (Acetylcholinesterase [11]) is reported as 236 µM and the IC50 (Cholinesterase [12]) is reported as 13.8 µM.
`CCCCCCCNC(=O)Oc1ccc2c(c1)CN(C)C(c1ccccc1C)N2C` (stereo unspecified) showed an IC50 (Cholinesterase [2]) of 0.251 µM and an inhibition (Acetylcholinesterase [10]) of 18%.
